Measured values taken from ChEMBL document CHEMBL3046951, “Volatile constituents from the leaves of Callicarpa japonica Thunb. and their antibacterial activities” (2004).

Key:
Format in all cases: functional
[1] = system: Bacillus cereus; test: Antimicrobial activity against Bacillus cereus ATCC 11778 assessed as growth inhibition rate at 6.8 mg/l after 72 hr by spectrophotometry; conditions: ATCC 11778, 72 h, read-out: GI
Summary of the method: (§1)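 Pure volatile compounds (purity >95%; one at 90%) were tested against B. cereus ATCC 11778. The strain was grown at 30 °C in nutrient broth for 24 h, then subcultured for 18 h. Optical density was read in a Bioscreen C every 24 h for 72 h, with 10% Tween 80 as the control.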

[2] = system: Bacillus cereus; test: Antimicrobial activity against Bacillus cereus ATCC 11778 assessed as growth inhibition rate at 0.68 mg/l after 72 hr by spectrophotometry; conditions: ATCC 11778, 72 h, read-out: GI; summary of the method: as §1
[3] = system: Bacillus cereus; test: Antimicrobial activity against Bacillus cereus ATCC 11778 assessed as growth inhibition rate at 0.12 mg/l after 72 hr by spectrophotometry; conditions: ATCC 11778, 72 h, read-out: GI; summary of the method: as §1
[4] = system: Bacillus cereus; test: Antimicrobial activity against Bacillus cereus ATCC 11778 assessed as growth inhibition rate at 0.05 mg/l after 72 hr by spectrophotometry; conditions: ATCC 11778, 72 h, read-out: GI; summary of the method: as §1
[5] = system: Bacillus cereus; test: Antimicrobial activity against Bacillus cereus ATCC 11778 assessed as growth inhibition rate at 0.025 mg/l after 72 hr by spectrophotometry; conditions: ATCC 11778, 72 h, read-out: GI; summary of the method: as §1
[6] = system: Salmonella typhimurium; test: Antimicrobial activity against Salmonella enterica subsp. enterica serovar Typhimurium ATCC 14028 assessed as growth inhibition rate at 6.8 mg/l after 72 hr by spectrophotometry; conditions: ATCC 14028, 72 h, read-out: GI
Summary of the method: (§2)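 Salmonella Typhimurium ATCC 14028 grown in nutrient broth at 30 °C, precultured 24 h, then subcultured 1:100 for 18 h before testing. Single volatile compounds (>95% pure) were added. OD was read every 24 h over 72 h in a Bioscreen C, with 10% Tween 80 as the comparison control.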

[7] = system: Salmonella typhimurium; test: Antimicrobial activity against Salmonella enterica subsp. enterica serovar Typhimurium ATCC 14028 assessed as growth inhibition rate at 0.68 mg/l after 72 hr by spectrophotometry; conditions: ATCC 14028, 72 h, read-out: GI; summary of the method: as §2
[8] = system: Salmonella typhimurium; test: Antimicrobial activity against Salmonella enterica subsp. enterica serovar Typhimurium ATCC 14028 assessed as growth inhibition rate at 0.12 mg/l after 72 hr by spectrophotometry; conditions: ATCC 14028, 72 h, read-out: GI; summary of the method: as §2
[9] = system: Salmonella typhimurium; test: Antimicrobial activity against Salmonella enterica subsp. enterica serovar Typhimurium ATCC 14028 assessed as growth inhibition rate at 0.05 mg/l after 72 hr by spectrophotometry; conditions: ATCC 14028, 72 h, read-out: GI; summary of the method: as §2
[10] = system: Salmonella typhimurium; test: Antimicrobial activity against Salmonella enterica subsp. enterica serovar Typhimurium ATCC 14028 assessed as growth inhibition rate at 0.025 mg/l after 72 hr by spectrophotometry; conditions: ATCC 14028, 72 h, read-out: GI; summary of the method: as §2
[11] = system: Listeria monocytogenes; test: Antimicrobial activity against Listeria monocytogenes ATCC 19111 assessed as growth inhibition rate at 3.4 mg/l after 72 hr by spectrophotometry; conditions: ATCC 19111, 72 h, read-out: GI
Summary of the method: (§3)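 L. monocytogenes was grown at 30 °C in tryptic soy broth, subcultured for 18 h, and exposed to pure volatile compounds (>95% purity). Growth was followed by Bioscreen C optical density every 24 h for 72 h against a 10% Tween 80 control.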

[12] = system: Escherichia coli; test: Antimicrobial activity against Escherichia coli O157:H7 ATCC 43894 assessed as growth inhibition rate at 6.8 mg/l after 72 hr by spectrophotometry; conditions: O157:H7 ATCC 43894, 72 h, read-out: GI
[13] = system: Escherichia coli; test: Antimicrobial activity against Escherichia coli O157:H7 ATCC 43894 assessed as growth inhibition rate at 0.68 mg/l after 72 hr by spectrophotometry; conditions: O157:H7 ATCC 43894, 72 h, read-out: GI
[14] = system: Escherichia coli; test: Antimicrobial activity against Escherichia coli O157:H7 ATCC 43894 assessed as growth inhibition rate at 0.12 mg/l after 72 hr by spectrophotometry; conditions: O157:H7 ATCC 43894, 72 h, read-out: GI
[15] = system: Escherichia coli; test: Antimicrobial activity against Escherichia coli O157:H7 ATCC 43894 assessed as growth inhibition rate at 0.05 mg/l after 72 hr by spectrophotometry; conditions: O157:H7 ATCC 43894, 72 h, read-out: GI
[16] = system: Escherichia coli; test: Antimicrobial activity against Escherichia coli O157:H7 ATCC 43894 assessed as growth inhibition rate at 0.025 mg/l after 72 hr by spectrophotometry; conditions: O157:H7 ATCC 43894, 72 h, read-out: GI
[17] = system: Staphylococcus aureus; test: Antimicrobial activity against Staphylococcus aureus ATCC 25923 assessed as growth inhibition rate at 6.8 mg/l after 72 hr by spectrophotometry; conditions: ATCC 25923, 72 h, read-out: GI
Summary of the method: (§4)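 Staphylococcus aureus ATCC 25923 grown at 37 °C in tryptic soy broth, using an 18 h subculture of a 24 h culture. Individual leaf-volatile compounds (>95% purity) were tested. Bioscreen C optical density was recorded every 24 h for 72 h and compared with a 10% Tween 80 control.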

[18] = system: Staphylococcus aureus; test: Antimicrobial activity against Staphylococcus aureus ATCC 25923 assessed as growth inhibition rate at 0.68 mg/l after 72 hr by spectrophotometry; conditions: ATCC 25923, 72 h, read-out: GI; summary of the method: as §4
[19] = system: Staphylococcus aureus; test: Antimicrobial activity against Staphylococcus aureus ATCC 25923 assessed as growth inhibition rate at 0.12 mg/l after 72 hr by spectrophotometry; conditions: ATCC 25923, 72 h, read-out: GI
[20] = system: Vibrio parahaemolyticus; test: Antimicrobial activity against Vibrio parahaemolyticus ATCC 33844 assessed as growth inhibition rate at 3.4 mg/l after 72 hr by spectrophotometry; conditions: ATCC 33844, 72 h, read-out: GI
Summary of the method: (§5)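 Vibrio parahaemolyticus ATCC 33844 grown at 37 °C in tryptic soy broth with 3% (w/v) NaCl, using an 18 h subculture of a 24 h culture. Pure compounds (>95% purity) were tested. Bioscreen C optical density was read every 24 h for 72 h against a 10% Tween 80 control.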

[21] = system: Staphylococcus aureus; test: Antimicrobial activity against Staphylococcus aureus ATCC 25923 assessed as growth inhibition rate at 0.05 mg/l after 72 hr by spectrophotometry; conditions: ATCC 25923, 72 h, read-out: GI
[22] = system: Staphylococcus aureus; test: Antimicrobial activity against Staphylococcus aureus ATCC 25923 assessed as growth inhibition rate at 0.025 mg/l after 72 hr by spectrophotometry; conditions: ATCC 25923, 72 h, read-out: GI
[23] = system: Salmonella typhimurium; test: Antimicrobial activity against Salmonella enterica subsp. enterica serovar Typhimurium ATCC 14028 assessed as growth inhibition rate at 3.4 mg/l after 72 hr by spectrophotometry; conditions: ATCC 14028, 72 h, read-out: GI; summary of the method: as §2
[24] = system: Escherichia coli; test: Antimicrobial activity against Escherichia coli O157:H7 ATCC 43894 assessed as growth inhibition rate at 3.4 mg/l after 72 hr by spectrophotometry; conditions: O157:H7 ATCC 43894, 72 h, read-out: GI
[25] = system: Staphylococcus aureus; test: Antimicrobial activity against Staphylococcus aureus ATCC 25923 assessed as growth inhibition rate at 3.4 mg/l after 72 hr by spectrophotometry; conditions: ATCC 25923, 72 h, read-out: GI; summary of the method: as §4
[26] = system: Listeria monocytogenes; test: Antimicrobial activity against Listeria monocytogenes ATCC 19111 assessed as growth inhibition rate at 6.8 mg/l after 72 hr by spectrophotometry; conditions: ATCC 19111, 72 h, read-out: GI; summary of the method: as §3
[27] = system: Listeria monocytogenes; test: Antimicrobial activity against Listeria monocytogenes ATCC 19111 assessed as growth inhibition rate at 0.68 mg/l after 72 hr by spectrophotometry; conditions: ATCC 19111, 72 h, read-out: GI; summary of the method: as §3
[28] = system: Listeria monocytogenes; test: Antimicrobial activity against Listeria monocytogenes ATCC 19111 assessed as growth inhibition rate at 0.12 mg/l after 72 hr by spectrophotometry; conditions: ATCC 19111, 72 h, read-out: GI; summary of the method: as §3
[29] = system: Listeria monocytogenes; test: Antimicrobial activity against Listeria monocytogenes ATCC 19111 assessed as growth inhibition rate at 0.05 mg/l after 72 hr by spectrophotometry; conditions: ATCC 19111, 72 h, read-out: GI; summary of the method: as §3
[30] = system: Listeria monocytogenes; test: Antimicrobial activity against Listeria monocytogenes ATCC 19111 assessed as growth inhibition rate at 0.025 mg/l after 72 hr by spectrophotometry; conditions: ATCC 19111, 72 h, read-out: GI; summary of the method: as §3
[31] = system: Vibrio parahaemolyticus; test: Antimicrobial activity against Vibrio parahaemolyticus ATCC 33844 assessed as growth inhibition rate at 6.8 mg/l after 72 hr by spectrophotometry; conditions: ATCC 33844, 72 h, read-out: GI; summary of the method: as §5
[32] = system: Vibrio parahaemolyticus; test: Antimicrobial activity against Vibrio parahaemolyticus ATCC 33844 assessed as growth inhibition rate at 0.68 mg/l after 72 hr by spectrophotometry; conditions: ATCC 33844, 72 h, read-out: GI; summary of the method: as §5
[33] = system: Vibrio parahaemolyticus; test: Antimicrobial activity against Vibrio parahaemolyticus ATCC 33844 assessed as growth inhibition rate at 0.12 mg/l after 72 hr by spectrophotometry; conditions: ATCC 33844, 72 h, read-out: GI
[34] = system: Vibrio parahaemolyticus; test: Antimicrobial activity against Vibrio parahaemolyticus ATCC 33844 assessed as growth inhibition rate at 0.05 mg/l after 72 hr by spectrophotometry; conditions: ATCC 33844, 72 h, read-out: GI
[35] = system: Vibrio parahaemolyticus; test: Antimicrobial activity against Vibrio parahaemolyticus ATCC 33844 assessed as growth inhibition rate at 0.025 mg/l after 72 hr by spectrophotometry; conditions: ATCC 33844, 72 h, read-out: GI
[36] = system: Bacillus cereus; test: Antimicrobial activity against Bacillus cereus ATCC 11778 assessed as growth inhibition rate at 3.4 mg/l after 72 hr by spectrophotometry; conditions: ATCC 11778, 72 h, read-out: GI; summary of the method: as §1

C/C=C/C=C/C=O [2,4-HEXADIENAL]
inhibition of growth at 6.8 µg/mL [1]: 100%
inhibition of growth at 0.68 µg/mL [2]: 45.3%
inhibition of growth at 0.12 µg/mL [3]: 10.8%
inhibition of growth at 0.05 µg/mL [4]: 9.5%
inhibition of growth at 0.025 µg/mL [5]: 10.3%
inhibition of growth at 6.8 µg/mL [6]: 80.6%
inhibition of growth at 0.68 µg/mL [7]: 18.4%
inhibition of growth at 0.12 µg/mL [8]: 12.2%
inhibition of growth at 0.05 µg/mL [9]: 12.9%
inhibition of growth at 0.025 µg/mL [10]: 13.2%
inhibition of growth at 3.4 µg/mL [11]: 32.4%
inhibition of growth at 6.8 µg/mL [12]: 20.2%
inhibition of growth at 0.68 µg/mL [13]: 1.9%
inhibition of growth at 0.12 µg/mL [14]: 2.1%
inhibition of growth at 0.05 µg/mL [15]: 0.5%
inhibition of growth at 0.025 µg/mL [16]: 0.3%
inhibition of growth at 6.8 µg/mL [17]: 90.9%
inhibition of growth at 0.68 µg/mL [18]: 8.8%
inhibition of growth at 0.12 µg/mL [19]: 6.9%
inhibition of growth at 3.4 µg/mL [20]: 98.9%
inhibition of growth at 0.05 µg/mL [21]: 5.3%
inhibition of growth at 0.025 µg/mL [22]: 7.8%
inhibition of growth at 3.4 µg/mL [23]: 45.1%
inhibition of growth at 3.4 µg/mL [24]: 12.7%
inhibition of growth at 3.4 µg/mL [25]: 89.4%
inhibition of growth at 6.8 µg/mL [26]: 41.4%
inhibition of growth at 0.68 µg/mL [27]: 9.2%
inhibition of growth at 0.12 µg/mL [28]: 7.5%
inhibition of growth at 0.05 µg/mL [29]: 3.9%
inhibition of growth at 0.025 µg/mL [30]: 3.9%
inhibition of growth at 6.8 µg/mL [31]: 99.1%
inhibition of growth at 0.68 µg/mL [32]: 20.3%
inhibition of growth at 0.12 µg/mL [33]: 10.4%
inhibition of growth at 0.05 µg/mL [34]: 5.8%
inhibition of growth at 0.025 µg/mL [35]: 6.2%
inhibition of growth at 3.4 µg/mL [36]: 67.3%
